Measurements published in ChEMBL document CHEMBL2040850, “Indole based cyclooxygenase inhibitors: synthesis, biological evaluation, docking and NMR screening” (Eur J Med Chem, 2012).
Calls of active or inactive are those of the source. The rule behind the calls is not given here.

molecular target: T1, Prostaglandin G/H synthase 1 (Ovis aries) (UniProt P05979); assay: Reversible binding affinity to ram seminal vesicle COX1 at 300 uM by STD-NMR spectroscopy; conditions: not given
T1 sequence (whole entry): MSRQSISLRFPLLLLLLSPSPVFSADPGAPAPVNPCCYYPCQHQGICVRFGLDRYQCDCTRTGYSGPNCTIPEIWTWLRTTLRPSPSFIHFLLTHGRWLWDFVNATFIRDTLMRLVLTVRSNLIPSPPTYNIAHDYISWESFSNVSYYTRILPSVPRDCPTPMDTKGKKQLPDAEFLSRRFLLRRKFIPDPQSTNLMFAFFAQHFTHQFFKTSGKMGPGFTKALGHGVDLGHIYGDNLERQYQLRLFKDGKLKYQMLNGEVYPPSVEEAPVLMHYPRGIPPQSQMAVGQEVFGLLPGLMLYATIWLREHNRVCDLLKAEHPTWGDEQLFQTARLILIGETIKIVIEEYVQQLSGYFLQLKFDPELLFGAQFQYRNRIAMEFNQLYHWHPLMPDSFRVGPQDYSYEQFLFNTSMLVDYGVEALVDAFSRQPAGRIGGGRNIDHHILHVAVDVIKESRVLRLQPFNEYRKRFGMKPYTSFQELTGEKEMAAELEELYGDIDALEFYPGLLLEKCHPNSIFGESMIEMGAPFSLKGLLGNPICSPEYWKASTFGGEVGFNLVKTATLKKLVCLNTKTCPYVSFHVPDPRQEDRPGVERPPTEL
Outline: (§1)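 STD-NMR of ligand binding to COX-1 (ram seminal vesicle) or COX-2 (sheep placenta) in 80 mM Tris–HCl pH 8.0 with 0.1% Tween 20 and 300 µM DDC. Final mixture was about 3 µM enzyme and 300 µM ligand, added from a 2 mM DMSO-d6 stock. Protein irradiated at -300 Hz with 51 shaped 90° pulses (2.5 s total saturation), 20 ms spin-lock filter, 1024 transients.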

| Structure (SMILES) | Activity |
| --- | --- |
| NS(=O)(=O)c1ccc2[nH]cc(Cc3ccc(F)cc3)c2c1 | Active |

molecular target: T2, Prostaglandin G/H synthase 2 (Ovis aries) (UniProt P79208); assay: Reversible binding affinity to sheep placenta COX2 at 300 uM by STD-NMR spectroscopy; conditions: not given; outline: as §1
T2 sequence (whole entry): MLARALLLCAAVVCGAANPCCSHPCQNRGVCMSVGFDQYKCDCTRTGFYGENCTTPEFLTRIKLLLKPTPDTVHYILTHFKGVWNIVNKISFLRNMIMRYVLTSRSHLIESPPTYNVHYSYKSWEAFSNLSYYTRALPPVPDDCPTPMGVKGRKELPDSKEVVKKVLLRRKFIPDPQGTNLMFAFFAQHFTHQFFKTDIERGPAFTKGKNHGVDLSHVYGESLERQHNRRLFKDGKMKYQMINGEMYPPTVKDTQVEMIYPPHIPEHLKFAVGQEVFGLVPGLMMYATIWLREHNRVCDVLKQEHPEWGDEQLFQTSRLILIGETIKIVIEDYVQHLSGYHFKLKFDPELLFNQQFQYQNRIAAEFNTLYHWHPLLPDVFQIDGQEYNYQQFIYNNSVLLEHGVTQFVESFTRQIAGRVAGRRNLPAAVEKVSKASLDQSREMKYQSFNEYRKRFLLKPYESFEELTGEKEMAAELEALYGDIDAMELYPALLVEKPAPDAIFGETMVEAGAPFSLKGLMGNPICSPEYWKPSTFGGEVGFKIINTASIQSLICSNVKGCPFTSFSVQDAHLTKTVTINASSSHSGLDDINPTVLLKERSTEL

| Structure (SMILES) | Activity |
| --- | --- |
| NS(=O)(=O)c1ccc2[nH]c(Cc3ccc(F)cc3)c(Cc3ccc(F)cc3)c2c1 | Active |

molecular target: T1, Prostaglandin G/H synthase 1 (Ovis aries); assay: not given; conditions: 1 uM

| Structure (SMILES) | inhibition |
| --- | --- |
| COc1ccc2c(c1)c(CC(=O)O)c(C)n2C(=O)c1ccc(Cl)cc1 | 46% |

molecular target: Prostaglandin G/H synthase 1 (Ovis aries) (UniProt P05979); assay: Inhibition of ovine COX1 assessed as PGE2 formation at 50 uM by enzyme immunoassay; conditions: not given

| Structure (SMILES) | inhibition |
| --- | --- |
| CS(=O)(=O)c1ccc2c(c1)c(Cc1ccc(Cl)cc1)cn2C=CCC(F)(F)F (mixture of isomers) | 11% |
| NS(=O)(=O)c1ccc2[nH]cc(Cc3ccc(F)cc3)c2c1 | 40% |
| CS(=O)(=O)c1ccc2c(c1)c(Cc1ccc(F)cc1)cn2C=CCC(F)(F)F (mixture of isomers) | 8% |
| NS(=O)(=O)c1ccc(Cc2c[nH]c3ccc(Br)cc23)cc1 | 11% |
| NS(=O)(=O)c1ccc2[nH]c(Cc3ccc(Br)cc3)c(Cc3ccc(Br)cc3)c2c1 | 35% |

Next, values leading:

| inhibition | Structure (SMILES) |
| --- | --- |
| 8% | CS(=O)(=O)c1ccc2c(c1)c(Cc1ccc(Cl)cc1)cn2CC(O)CC(F)(F)F (stereo not given) |
| 12% | CS(=O)(=O)c1ccc2c(c1)c(Cc1ccc(Br)cc1)cn2CC(O)CC(F)(F)F (stereo not given) |
| 25% | CS(=O)(=O)c1ccc2[nH]c(Cc3ccc(Cl)cc3)c(Cc3ccc(Cl)cc3)c2c1 |
| 18% | NS(=O)(=O)c1ccc2[nH]c(Cc3ccc(F)cc3)c(Cc3ccc(F)cc3)c2c1 |
| 14% | CS(=O)(=O)c1ccc2c(c1)c(Cc1ccc(F)cc1)cn2CC(O)CC(F)(F)F (stereo not given) |
| 20% | CS(=O)(=O)c1ccc2c(c1)c(Cc1ccc(Br)cc1)cn2C=CCC(F)(F)F (mixture of isomers) |
| 21% | NS(=O)(=O)c1ccc2[nH]cc(Cc3ccc(Cl)cc3)c2c1 |
| 41% | NS(=O)(=O)c1ccc2[nH]c(Cc3ccc(Cl)cc3)c(Cc3ccc(Cl)cc3)c2c1 |
| 19% | NS(=O)(=O)c1ccc2[nH]cc(Cc3ccc(Br)cc3)c2c1 |

molecular target: Prostaglandin G/H synthase 2 (Homo sapiens) (UniProt P35354); assay: Inhibition of human COX2 assessed as PGE2 formation at 100 uM by enzyme immunoassay; conditions: not given

| Structure (SMILES) | inhibition |
| --- | --- |
| CS(=O)(=O)c1ccc2c(c1)c(Cc1ccc(Cl)cc1)cn2C=CCC(F)(F)F (mixture of isomers) | 23% |
| NS(=O)(=O)c1ccc2[nH]cc(Cc3ccc(F)cc3)c2c1 | 20% |
| CS(=O)(=O)c1ccc2c(c1)c(Cc1ccc(F)cc1)cn2C=CCC(F)(F)F (mixture of isomers) | 18% |
| NS(=O)(=O)c1ccc(Cc2c[nH]c3ccc(Br)cc23)cc1 | 27% |
| CS(=O)(=O)c1ccc2[nH]cc(Cc3ccc(Br)cc3)c2c1 | 26% |

Results, then the molecule that gave them:

| inhibition | Structure (SMILES) |
| --- | --- |
| 34% | CS(=O)(=O)c1ccc2c(c1)c(Cc1ccc(Cl)cc1)cn2CC(O)CC(F)(F)F (stereo not given) |
| 15% | CS(=O)(=O)c1ccc2c(c1)c(Cc1ccc(Br)cc1)cn2CC(O)CC(F)(F)F (stereo not given) |
| 9% | CS(=O)(=O)c1ccc2c(c1)c(Cc1ccc(F)cc1)cn2CC(O)CC(F)(F)F (stereo not given) |
| 19% | CS(=O)(=O)c1ccc2c(c1)c(Cc1ccc(Br)cc1)cn2C=CCC(F)(F)F (mixture of isomers) |
| 31% | NS(=O)(=O)c1ccc2[nH]cc(Cc3ccc(Cl)cc3)c2c1 |
| 24% | CS(=O)(=O)c1ccc2[nH]cc(Cc3ccc(Cl)cc3)c2c1 |

molecular target: Prostaglandin G/H synthase 2 (Homo sapiens) (UniProt P35354); assay: Inhibition of recombinant human COX2 assessed as PGE2 formation at 100 uM by enzyme immunoassay; conditions: not given

| Structure (SMILES) | inhibition |
| --- | --- |
| CS(=O)(=O)c1ccc2[nH]c(Cc3ccc(F)cc3)c(Cc3ccc(F)cc3)c2c1 | inactive |
| CS(=O)(=O)c1ccc2[nH]c(Cc3ccc(Cl)cc3)c(Cc3ccc(Cl)cc3)c2c1 | inactive |
| CS(=O)(=O)c1ccc2[nH]c(Cc3ccc(Br)cc3)c(Cc3ccc(Br)cc3)c2c1 | inactive |

molecular target: T3, Prostaglandin G/H synthase 2 (Homo sapiens) (UniProt P35354); assay: Inhibition of recombinant human COX2 assessed as PGF2alpha formation at 50 uM by enzyme immunoassay; conditions: not given
T3 sequence (whole entry): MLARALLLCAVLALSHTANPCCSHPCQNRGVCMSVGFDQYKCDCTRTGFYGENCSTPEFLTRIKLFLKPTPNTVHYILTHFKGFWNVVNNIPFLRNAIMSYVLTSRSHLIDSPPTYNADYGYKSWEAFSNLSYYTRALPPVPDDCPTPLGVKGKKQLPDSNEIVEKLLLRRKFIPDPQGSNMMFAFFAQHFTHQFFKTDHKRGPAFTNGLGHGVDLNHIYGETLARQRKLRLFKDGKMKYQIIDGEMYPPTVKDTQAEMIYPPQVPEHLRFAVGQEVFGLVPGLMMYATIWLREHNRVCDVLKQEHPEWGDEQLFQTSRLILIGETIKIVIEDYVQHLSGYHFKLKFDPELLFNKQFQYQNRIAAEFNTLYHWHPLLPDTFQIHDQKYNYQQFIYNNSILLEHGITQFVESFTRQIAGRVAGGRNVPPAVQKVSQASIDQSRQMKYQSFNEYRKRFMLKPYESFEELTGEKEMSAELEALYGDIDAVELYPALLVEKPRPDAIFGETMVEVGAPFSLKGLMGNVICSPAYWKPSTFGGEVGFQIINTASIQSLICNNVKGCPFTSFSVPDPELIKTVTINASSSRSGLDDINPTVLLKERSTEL

| Structure (SMILES) | inhibition |
| --- | --- |
| NS(=O)(=O)c1ccc2[nH]cc(Cc3ccc(F)cc3)c2c1 | 32% |
| CS(=O)(=O)c1ccc2c(c1)c(Cc1ccc(F)cc1)cn2C=CCC(F)(F)F (mixture of isomers) | 12% |
| NS(=O)(=O)c1ccc(Cc2c[nH]c3ccc(Br)cc23)cc1 | 22% |

The remaining lines, values ahead:

| inhibition | Structure (SMILES) |
| --- | --- |
| 20% | CS(=O)(=O)c1ccc2c(c1)c(Cc1ccc(Cl)cc1)cn2CC(O)CC(F)(F)F (stereo not given) |
| 23% | CS(=O)(=O)c1ccc2c(c1)c(Cc1ccc(Br)cc1)cn2CC(O)CC(F)(F)F (stereo not given) |
| 24% | CS(=O)(=O)c1ccc2[nH]c(Cc3ccc(Cl)cc3)c(Cc3ccc(Cl)cc3)c2c1 |
| 21% | CS(=O)(=O)c1ccc2c(c1)c(Cc1ccc(Br)cc1)cn2C=CCC(F)(F)F (mixture of isomers) |
| 32% | NS(=O)(=O)c1ccc2[nH]cc(Cc3ccc(Cl)cc3)c2c1 |
| 23% | NS(=O)(=O)c1ccc2[nH]cc(Cc3ccc(Br)cc3)c2c1 |
